Calls of active or inactive are those of the source. No cut-off for these calls is given here.
Legend:
[1] = target: D(1A) dopamine receptor (Sus scrofa, UniProt P50130); assay: Displacement of [3H]SCH23390 from dopamine D1 receptor in porcine cerebral cortex after 60 mins; type: tissue-based
[2] = target: T1, D(2) dopamine receptor (Homo sapiens, UniProt P14416); assay: Displacement of [3H]spiperone from human dopamine D2long receptor expressed in CHO cells after 60 mins; type: cell-based
Summary of the method: (§1)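 Incubated 60 min at 37 °C in sodium-free buffer: 50 mM Tris-HCl, 1 mM EDTA, 5 mM MgCl2, 0.1 mM DTT, bacitracin, trypsin inhibitor, pH 7.4. Ki by Cheng-Prusoff; 3-9 experiments in triplicate.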

[3] = target: T1, D(2) dopamine receptor; assay: Displacement of [3H]spiperone from human dopamine D2short receptor expressed in CHO cells after 60 mins; type: cell-based; summary of the method: as §1
[4] = target: T2, D(3) dopamine receptor (Homo sapiens, UniProt P35462); assay: Displacement of [3H]spiperone from human dopamine D3 receptor expressed in CHO cells after 60 mins; type: cell-based; summary of the method: as §1
[5] = target: T3, D(4) dopamine receptor (Homo sapiens, UniProt P21917); assay: Displacement of [3H]spiperone from human dopamine D4.4 receptor expressed in CHO cells after 60 mins; type: cell-based; summary of the method: as §1
T3 sequence (P21917 whole entry): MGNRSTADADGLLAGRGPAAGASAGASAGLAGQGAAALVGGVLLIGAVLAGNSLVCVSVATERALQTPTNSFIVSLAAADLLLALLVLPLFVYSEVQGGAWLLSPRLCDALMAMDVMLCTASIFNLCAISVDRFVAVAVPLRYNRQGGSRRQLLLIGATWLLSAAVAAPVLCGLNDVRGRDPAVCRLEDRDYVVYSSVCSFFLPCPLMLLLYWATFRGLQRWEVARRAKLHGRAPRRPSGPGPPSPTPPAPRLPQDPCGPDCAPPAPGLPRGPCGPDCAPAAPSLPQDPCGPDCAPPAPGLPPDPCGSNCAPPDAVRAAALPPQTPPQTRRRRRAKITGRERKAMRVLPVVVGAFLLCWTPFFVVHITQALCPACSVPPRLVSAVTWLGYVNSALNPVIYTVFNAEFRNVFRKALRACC

[6] = Displacement of [3H]prazosin from adrenergic alpha1 receptor in porcine cerebral cortex after 60 mins; type: tissue-based, Sus scrofa
[7] = target: T1, D(2) dopamine receptor; assay: Displacement of [3H]7-OH-DPAT from human dopamine D2long receptor expressed in CHO cells after 60 mins; type: cell-based
Summary of the method: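 CHO membranes stably expressing D2long (200 μg protein/well) incubated with 1.0 nM [3H]7-OH-DPAT for 60 min at 37 °C. […] Ki from Cheng-Prusoff; 3-8 experiments in triplicate.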

[8] = target: T2, D(3) dopamine receptor; assay: Displacement of [3H]7-OH-DPAT from human dopamine D3 receptor expressed in CHO cells after 60 mins; type: cell-based
[9] = target: T2, D(3) dopamine receptor; assay: Displacement of [3H]spiperone from wild type human dopamine D3 receptor expressed in HEK293 cells after 60 mins; type: cell-based
Summary of the method: (§2)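 Membranes from HEK293 cells transiently transfected with wild-type or mutant D3 were harvested at 48 h. KD and Bmax were set by [3H]spiperone saturation. Competition at 20-200 μg/mL protein for 1 h at 37 °C, ended by filtration on PEI-soaked GF/B filters, then scintillation counting. Ki by Cheng-Prusoff as mean ± SEM of 3-12 experiments in triplicate.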

[10] = target: D(3) dopamine receptor (Homo sapiens, UniProt P35462, V87F); assay: Displacement of [3H]spiperone from human dopamine D3 receptor V2.61F mutant expressed in HEK293 cells after 60 mins; type: cell-based; summary of the method: as §2
[11] = organism: Homo sapiens; assay: Selectivity ratio of Ki for human dopamine D3 receptor V2.61F mutant to Ki for wild type human dopamine D3 receptor
[12] = target: D(3) dopamine receptor (Homo sapiens, UniProt P35462, D110E); assay: Displacement of [3H]spiperone from human dopamine D3 receptor D3.32E mutant expressed in HEK293 cells after 60 mins; type: cell-based; summary of the method: as §2
[13] = target: T2, D(3) dopamine receptor; assay: Displacement of [3H]spiperone from human dopamine D3 receptor S5.42A mutant expressed in HEK293 cells after 60 mins; type: cell-based; summary of the method: as §2
[14] = target: D(3) dopamine receptor (Homo sapiens, UniProt P35462, S196A); assay: Displacement of [3H]spiperone from human dopamine D3 receptor S5.46A mutant expressed in HEK293 cells after 60 mins; type: cell-based; summary of the method: as §2
[15] = target: T2, D(3) dopamine receptor; assay: Displacement of [3H]spiperone from human dopamine D3 receptor H6.55A mutant expressed in HEK293 cells after 60 mins
[16] = target: T2, D(3) dopamine receptor; assay: Agonist activity at human dopamine D3 receptor expressed in HEK293 cells co-expressing Galphao1 assessed as incorporation of [35S]GTPgammaS into Galphao1 after 30 mins by scintillation counting; type: functional, cell-based
Summary of the method: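 Membranes from HEK293 cells transiently transfected with D3 plus PTX-insensitive Gαo; expression 1100 fmol/mg. Buffer: 20 mM Hepes, 10 mM MgCl2, 100 mM NaCl, 70 mg/L saponin, pH 7.4. Membranes at 30-50 μg/mL, with compound and 10 μM GDP, preincubated 30 min at 37 °C. Then 0.10 nM [35S]GTPγS added for 30 min at 37 °C. Filtration, scintillation counting.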

[17] = target: T1, D(2) dopamine receptor; assay: Agonist activity at human dopamine D2long receptor expressed in CHO cells assessed as induction of [3H]thymidine incorporation after 2 hrs
[18] = target: T2, D(3) dopamine receptor; assay: Agonist activity at human dopamine D3 receptor expressed in CHO cells assessed as induction of [3H]thymidine incorporation after 2 hrs; type: functional, cell-based
Summary of the method: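 CHO dhfr- cells stably expressing D3 receptor labeled with 0.02 μCi [3H]thymidine per well (specific activity […]) for 2 h after stimulation with compound. […] Operational model used to estimate τ.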

[19] = target: T1, D(2) dopamine receptor; assay: Agonist activity at human dopamine D2long receptor expressed in HEK293 cells co-expressing Galphao1 assessed as incorporation of [35S]GTPgammaS into Galphao1 after 30 mins by scintillation counting; type: functional, cell-based
Summary of the method: (§3)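 Membranes from HEK293 cells transiently co-transfected with D2long and PTX-insensitive Gαo (receptor 1500 ± 50 fmol/mg), harvested 48 h post-transfection. Buffer: 20 mM Hepes, 10 mM MgCl2, 100 mM NaCl, 70 mg/L saponin, pH 7.4. Membranes (30-50 μg/mL protein), compound and 10 μM GDP preincubated 30 min at 37 °C, then 0.10 nM [35S]GTPγS added for 30 min at 37 °C. Reaction stopped by filtration and bound counts read.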

[20] = target: T1, D(2) dopamine receptor; assay: Agonist activity at human dopamine D2long receptor expressed in HEK293 cells co-expressing Galphai2 assessed as incorporation of [35S]GTPgammaS into Galphai2 after 30 mins by scintillation counting; type: functional, cell-based
Summary of the method: as §3, with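 “PTX-insensitive Gαi2” for “PTX-insensitive Gαo”, “(receptor 4900” for “(receptor 1500”, “± 440” for “± 50”, “at 30” for “at 37”, “for 75” for “for 30”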

[21] = target: T1, D(2) dopamine receptor; assay: Agonist activity at human dopamine D2long receptor expressed in CHO cells assessed as increase of forskolin-induced cAMP accumulation by bioluminescence assay
[22] = target: T1, D(2) dopamine receptor; assay: Antagonist activity at human dopamine D2long receptor expressed in CHO cells assessed as inhibition of forskolin-induced cAMP accumulation by bioluminescence assay; type: functional, cell-based
Summary of the method: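 CHO cells stably expressing D2long, seeded at 5000 cells/well 24 h before assay and washed with PBS. Compounds added with 20 μM forskolin in serum-free medium containing 500 μM IBMX and 100 μM Ro 20-1724, pH 7.4, for 15 min at 25 °C. cAMP read by cAMP-Glo luminescence (PKA kinase reaction, then Kinase-Glo).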

Chain of D(1A) dopamine receptor (P50130 whole entry): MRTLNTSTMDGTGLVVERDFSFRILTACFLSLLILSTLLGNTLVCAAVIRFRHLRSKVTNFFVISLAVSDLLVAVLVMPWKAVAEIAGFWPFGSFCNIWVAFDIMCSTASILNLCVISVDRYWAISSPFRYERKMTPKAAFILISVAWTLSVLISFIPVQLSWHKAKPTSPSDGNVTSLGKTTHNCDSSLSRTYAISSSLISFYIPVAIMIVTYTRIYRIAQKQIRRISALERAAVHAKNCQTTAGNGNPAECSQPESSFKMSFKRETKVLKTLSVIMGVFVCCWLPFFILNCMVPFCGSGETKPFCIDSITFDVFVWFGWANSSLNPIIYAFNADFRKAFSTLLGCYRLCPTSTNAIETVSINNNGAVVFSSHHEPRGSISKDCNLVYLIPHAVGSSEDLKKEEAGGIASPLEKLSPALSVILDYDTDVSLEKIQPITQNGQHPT
T2 sequence (P35462 whole entry): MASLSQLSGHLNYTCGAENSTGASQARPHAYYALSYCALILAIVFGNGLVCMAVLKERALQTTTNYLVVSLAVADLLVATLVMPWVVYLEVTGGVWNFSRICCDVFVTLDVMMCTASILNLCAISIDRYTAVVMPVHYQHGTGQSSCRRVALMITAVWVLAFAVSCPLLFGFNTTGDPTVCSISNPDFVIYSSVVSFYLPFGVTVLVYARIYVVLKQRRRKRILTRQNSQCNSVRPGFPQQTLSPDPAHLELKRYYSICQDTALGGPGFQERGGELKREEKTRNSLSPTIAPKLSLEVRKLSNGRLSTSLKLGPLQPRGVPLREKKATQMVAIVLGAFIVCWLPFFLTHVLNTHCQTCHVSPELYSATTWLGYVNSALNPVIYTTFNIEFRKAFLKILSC
Chain of D(3) dopamine receptor (Homo sapiens, UniProt P35462, V87F) (P35462 as listed by the source V87F): as the sequence (P35462 whole entry) above, with G9S, V87F counted along it
Chain of D(3) dopamine receptor (Homo sapiens, UniProt P35462, D110E) (P35462 as listed by the source D110E): as the sequence (P35462 whole entry) above, with G9S, D110E counted along it
Chain of D(3) dopamine receptor (Homo sapiens, UniProt P35462, S196A) (P35462 as listed by the source S196A): as the sequence (P35462 whole entry) above, with G9S, S196A counted along it
T1 sequence (P14416 whole entry): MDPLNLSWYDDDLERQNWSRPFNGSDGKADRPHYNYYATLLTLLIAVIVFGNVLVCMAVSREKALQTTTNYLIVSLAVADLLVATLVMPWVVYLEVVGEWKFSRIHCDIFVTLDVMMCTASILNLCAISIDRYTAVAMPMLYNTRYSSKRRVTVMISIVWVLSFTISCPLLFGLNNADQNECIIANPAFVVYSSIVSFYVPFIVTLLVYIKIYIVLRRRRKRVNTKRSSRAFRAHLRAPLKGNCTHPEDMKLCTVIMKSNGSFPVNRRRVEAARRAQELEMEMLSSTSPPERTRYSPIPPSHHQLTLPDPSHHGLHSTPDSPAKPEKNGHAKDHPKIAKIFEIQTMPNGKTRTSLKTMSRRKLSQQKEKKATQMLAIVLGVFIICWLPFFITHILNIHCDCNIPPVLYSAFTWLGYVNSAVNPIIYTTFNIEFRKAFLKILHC

Compound: CCCN(CCC)[C@@H]1CCn2nccc2C1
- Ki [1]: 68000 nM
- Ki [2]: 55000 nM
- Ki [3]: 53000 nM
- Ki [4]: 2100 nM
- Ki [5]: 17000 nM
- Ki [6]: 2900 nM
- Ki [7]: 57000 nM
- Ki [8]: 4300 nM

Compound: CCCCC(=O)NCCCCN(CCC)C1Cc2ccccc2C1
- Ki [9]: 44 nM
- Ki [10]: 760 nM
- Ratio Ki [11]: 17

Compound: CCCN(CCC)C1Cc2ccccc2C1
- Ki [9]: 230 nM
- Ki [10]: 350 nM
- Ratio Ki [11]: 1.5

Compound: CCCN(CCC)[C@H]1CCn2nccc2C1
- Ki [9]: 150 nM
- Ki [12]: 8100 nM
- Ki [10]: 420 nM
- Ki [13]: 840 nM
- Ki [14]: 45 nM
- Ratio Ki [11]: 2.8
- Ki [1]: 53000 nM
- Ki [2]: 410 nM
- Ki [3]: 270 nM
- Ki [4]: 31 nM
- Ki [5]: 380 nM
- Ki [6]: 5100 nM
- Ki [7]: 4.6 nM
- Ki [8]: 14 nM
- Ki [15]: 420 nM

Compound: CCCN(CCCCNC(=O)c1ccc(-c2ccccc2)cc1)C1CCn2nccc2C1 (racemic)
- Ki [1]: 6800 nM
- Ki [2]: 150 nM
- Ki [3]: 77 nM
- Ki [4]: 0.71 nM
- Ki [5]: 59 nM
- Ki [6]: 520 nM

Compound: CCCN(CCCCNC(=O)c1ccc(-c2ccccc2)cc1)[C@@H]1CCn2nccc2C1
- Ki [9]: 19 nM
- Ki [12]: 1400 nM
- Ki [10]: 3700 nM
- Ki [13]: 240 nM
- Ki [14]: 15 nM
- Ratio Ki [11]: 190
- Ki [2]: 300 nM
- Ki [4]: 15 nM
- Ki [7]: 49 nM
- Ki [8]: 6.3 nM
- EC50 [16]: 51 nM
- Ki [15]: 43 nM

Compound: CCCN(CCCCNC(=O)c1ccc(-c2ccccc2)cc1)C1CCn2ncc(Cl)c2C1 (centres undefined)
- Ki [1]: 3600 nM
- Ki [2]: 100 nM
- Ki [3]: 43 nM
- Ki [4]: 0.59 nM
- Ki [5]: 190 nM
- Ki [6]: 260 nM

Compound: CCCN(CCCCNC(=O)c1ccc(-c2ccccc2)cc1)[C@H]1CCn2nccc2C1
- EC50 [17]: 0.51 nM
- EC50 [18]: 0.0028 nM
- Ki [9]: 0.076 nM
- Ki [12]: 850 nM
- Ki [10]: 170 nM
- Ki [13]: 2.3 nM
- Ki [14]: 0.058 nM
- Ratio Ki [11]: 2200
- Ki [2]: 5.3 nM
- Ki [4]: 0.19 nM
- Ki [7]: 1 nM
- Ki [8]: 0.027 nM
- EC50 [19]: 26 nM
- EC50 [20]: 370 nM
- EC50 [16]: 0.056 nM
- EC50 [21]: 110 nM
- Ki [15]: 0.98 nM

Compound: COc1ccccc1N1CCN(CCCCNC(=O)c2ccc(-c3ccccc3)cc2)CC1
- Ki [9]: 0.9 nM
- Ki [12]: 790 nM
- Ki [10]: 180 nM
- Ki [13]: 2.8 nM
- Ki [14]: 0.16 nM
- Ki [1]: 570 nM
- Ki [4]: 0.22 nM
- Ki [5]: 27 nM
- Ki [6]: 5.6 nM
- inhibition [22]: Active
- Ki [15]: 0.58 nM

Compound: CCCN(CCCCNC(C)=O)C1Cc2ccccc2C1
- Ki [9]: 410 nM
- Ki [10]: 330 nM
- Ratio Ki [11]: 0.8

Compound: CCCN(CCCCNC(=O)c1ccccc1)C1Cc2ccccc2C1
- Ki [9]: 2.7 nM
- Ki [10]: 250 nM
- Ratio Ki [11]: 93

Compound: CCCN(CCCCNC(=O)c1ccc(-c2ccccc2)cc1)C1Cc2cccn3ncc(c23)C1 (centres undefined)
- Ki [1]: 1800 nM
- Ki [2]: 270 nM
- Ki [3]: 240 nM
- Ki [4]: 0.55 nM
- Ki [5]: 230 nM
- Ki [6]: 86 nM

Compound: CCCN(CCCCNC(=O)c1ccc(-c2ccccc2)cc1)C1CCn2ncc(C=O)c2C1 (centres undefined)
- Ki [1]: 23000 nM
- Ki [2]: 8400 nM
- Ki [3]: 4700 nM
- Ki [4]: 39 nM
- Ki [5]: 6300 nM
- Ki [6]: 3800 nM
